Each structure is given as a SMILES string. The source made the active and inactive calls. The calls are words filed in the database; no cut-off is given here.

This note sets out measurements from ChEMBL document CHEMBL4196106, “From Naproxen Repurposing to Naproxen Analogues and Their Antiviral Activity against Influenza A Virus” (J Med Chem, 2018).

The subject of series [1] is Influenza A virus. Nature of the series: Antiviral activity against Influenza A virus (A/Udorn/1972 (H3N2)) infected in MDCK cells at MOI of 10^-3 assessed as decrease in viral load after 18 hrs by crystal violet staining-based plaque assay. It is filed as functional, organism-based.
Series [2] can be described thus: Selectivity index, ratio of CC50 for MDCK cells to IC50 for Influenza A virus (A/WSN/1933(H1N1)) infected in MDCK cells at MOI of 10^-3 after 48 hrs. Conditions: dog, read-out: Ratio CC50/IC50. In kind it is toxicity, cell-based.
The test system of series [3] is Influenza A virus. Nature of the series: Antiviral activity against Influenza A virus (A/Puerto Rico/8/1934(H1N1)) infected in C57BL/6J mouse assessed as recovery of weight loss at 8 mg/mouse/day, ip qd […] starting at 5 to 10 mins post infection measured up to day 12. It is filed as functional, organism-based.
Series [4] is described as follows: Binding affinity to Influenza A virus nucleoprotein by surface plasmon resonance analysis.
The nature of series [5]: Selectivity index, ratio of CC50 for human A549 cells to IC50 for Influenza A virus (A/Udorn/1972 (H3N2)) after 18 hrs. Conditions: read-out: Ratio CC50/IC50. It is filed as toxicity.
Series [6] has as its system Influenza A virus. Briefly: Antiviral activity against Influenza A virus (A/Puerto Rico/8/1934(H1N1)) infected in C57BL/6J mouse assessed as recovery of weight loss at 1 mg/mouse/day, ip qd treated up to day 2 starting at 5 to 10 mins post infection measured up to day 12 relative to control. It is filed as functional. The procedure, abridged: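 Intranasal A/PR/8/34 challenge at 500 PFU in female C57BL/6J mice, 5–6 weeks old, under ketamine/xylazine. Dosing was i.p. once daily on days 0, 1 and 2, starting 5–10 min post-inoculation; 1 mg/mouse is 50 mg/kg and 8 mg/mouse is 400 mg/kg. There were 10 mice per group, with saline vehicle. Survival and body weight were scored daily, with 20% weight loss as the mortality endpoint.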

Series [7] has as its system Influenza A virus. Nature of the series: Antiviral activity against Influenza A virus (A/Puerto Rico/8/1934(H1N1)) infected in C57BL/6J mouse assessed as decrease in viral load in bronchoalveolar lavage at 8 mg/mouse/day, ip qd treated up to day 2 starting at 5 to 10 mins post infection relative to control. It is filed as functional. The procedure, abridged:
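Female C57BL/6J mice, 5–6 weeks old, were anaesthetised with ketamine/xylazine (43/5 mg/kg) and inoculated intranasally with A/PR/8/34 at 500 PFU. Treatment was i.p. once daily on days 0, 1 and 2, starting 5–10 min after inoculation; 1 mg/mouse is 50 mg/kg and 8 mg/mouse is 400 mg/kg. BAL infectious titre was measured by plaque assay against saline-treated mice.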

Series [8] can be described thus: (§1) Inhibition of Influenza A virus nucleoprotein/polymerase acidic protein (1 to 27 residues) complex formation in presence of DNA by surface plasmon resonance analysis. The procedure, abridged:
(§2)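 Biotinylated PA(1-27) was captured on the chip at about 1500 RU, with a scrambled peptide on the same chip at similar RU. NP (12–2500 nM), alone or as NP-DNA complex, was injected with or without compound up to 50 µM. Running buffer was 20 mM Tris-HCl pH 7.4, 300 mM NaCl, 0.005% P20, at 25 °C and 30 µl/min. Regeneration used guanidinium chloride then 10 mM NaOH.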
Background: SPR reads the build-up and loss of mass on a sensor chip optically.

The subject of series [9] is Influenza A virus. The series is described as §1. The procedure, abridged: as §2
Series [10] concerns Influenza A virus. Nature of the series: Inhibition of Influenza A virus nucleoprotein/polymerase acidic protein (1 to 27 residues) complex formation at 100 nM by surface plasmon resonance analysis. The procedure, abridged:
as §2

Series [11] can be described thus: Selectivity index, ratio of CC50 for MDCK cells to IC50 for Influenza A virus (A/WSN/1933(H1N1)) infected in MDCK cells at MOI of 2 after 18 hrs. It is filed as toxicity, cell-based. Conditions: dog, read-out: Ratio CC50/IC50.

Broadly, the IC50 is the concentration that gives 50% inhibition. One may read the Ki as the dissociation constant of the complex between target and ligand, obtained from inhibition or displacement. With `COc1ccc2cc(-c3c(C(=O)[O-])cccc3C(=O)[O-])ccc2c1.[Na+].[Na+]`, the values for the concentration for half-maximal inhibition (IC50) (in the series with Influenza A virus [1]; in series [8]) were 2000 nM and 30 nM, respectively. In addition, the selectivity ratio at 48 h in [2] fell in the range of 4480 to 5200. Also, the result with Influenza A virus [3] was Active. In series [4], this molecule had a Ki of 97 nM. Also, the results for the selectivity ratio at 18 h in series [5] and in series [11] were 520 and 684, respectively. Also, the Activity entry with Influenza A virus [6] is recorded as “>=95%”. In addition, the “fold change (FC)” value with Influenza A virus [7] was found to be 120. The inhibition entry in the series on Influenza A virus [9] was “Dose-dependent effect”. Moreover, in the series with Influenza A virus [10], the inhibition entry is “Active”.
